Data reported in ChEMBL document CHEMBL4354800, “Amphiphilic nebramine-based hybrids Rescue legacy antibiotics from intrinsic resistance in multidrug-resistant Gram-negative bacilli” (Eur J Med Chem, 2019).

How the values were obtained:
[1] = test system: Pseudomonas aeruginosa; test: Potentiation of minocycline-induced antibacterial activity against MDR/XDR Pseudomonas aeruginosa isolate PA259-96918 harboring GyrA T83I mutant assessed as fold reduction in minocycline MIC at 7.5 uM incubated for 18 hrs by broth microdilution method; assay type: functional
[2] = test system: Pseudomonas aeruginosa; test: Potentiation of minocycline-induced antibacterial activity against MDR/XDR Pseudomonas aeruginosa isolate PA262-101856 harboring GyrA T83I mutant assessed as fold reduction in minocycline MIC at 7.5 uM incubated for 18 hrs by broth microdilution method; assay type: functional
[3] = test system: Pseudomonas aeruginosa; test: Potentiation of minocycline-induced antibacterial activity against MDR/XDR Pseudomonas aeruginosa isolate PA264-104354 harboring GyrA T83I mutant assessed as fold reduction in minocycline MIC at 7.5 uM incubated for 18 hrs by broth microdilution method; assay type: functional
[4] = test system: Klebsiella pneumoniae; test: Potentiation of rifampicin-induced antibacterial activity against Klebsiella pneumoniae 116381 assessed as fold reduction in rifampicin MIC at 4.1 uM incubated for 18 hrs by broth dilution method; assay type: functional
Summary of the method: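 Antibiotic MIC determined by CLSI broth microdilution (MHB, 5 × 10^5 CFU/mL, 18 h, 37 °C), once alone and once with a fixed concentration of the adjuvant. Potentiation is the ratio of the antibiotic MIC alone to its MIC in the presence of the adjuvant.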

[5] = test system: Pseudomonas aeruginosa; test: Antimicrobial activity against XDR Pseudomonas aeruginosa isolate PA264 infected in Galleria mellonella larvae assessed as survival rate at 75 mg/kg co-administered with 75 mg/kg rifampicin at 2 hrs post-inoculation measured after 24 hrs relative to control; assay type: functional
Summary of the method: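 G. mellonella larvae were injected with ~5 CFU of P. aeruginosa PA264 (10 µL of 5 × 10^2 CFU/mL in PBS) and held 2 h at 37 °C. A single 10 µL injection followed: monotherapy or rifampicin + compound (25+25, 50+50 or 75+75 mg/kg), with PBS as control. Larvae kept at 37 °C were scored every 6 h to 24 h; dead = no response to touch. n = 30 (two runs of 15); Kaplan-Meier.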

[6] = Toxicity in Galleria mellonella larvae assessed as tolerability by measuring larval survival at 100 mg/kg incubated for > 96 hrs; assay type: organism-based; settings: in vivo
Summary of the method: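 Uninfected G. mellonella larvae, ten per group, were injected with agent alone at 100 or 200 mg/kg. Larvae were held at 37 °C and monitored for survival for 96 h.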

[7] = test system: Pseudomonas aeruginosa; test: Potentiation of minocycline-induced antibacterial activity against MDR/XDR Pseudomonas aeruginosa isolate PA260-97103 harboring GyrA T83I mutant assessed as fold reduction in minocycline MIC at 9 uM incubated for 18 hrs by broth microdilution method; assay type: functional

## COc1c(N2C[C@@H]3CCCN(CCCCCCCCCCCCO[C@@H]4[C@@H](O)[C@H](N)C[C@H](N)[C@H]4O[C@H]4O[C@H](CN)[C@@H](O)C[C@H]4N)[C@@H]3C2)c(F)cc2c(=O)c(C(=O)O)cn(C3CC3)c12.Cl.Cl.Cl.Cl.Cl
[1]
  fold change (FC): 32
[2]
  fold change (FC): 32
[3]
  fold change (FC): 64

## Cl.Cl.Cl.Cl.Cl.NC[C@H]1O[C@H](O[C@H]2[C@H](OCCCCCCCCCCCCN3CCN(c4cc5c(cc4F)c(=O)c(C(=O)O)cn5C4CC4)CC3)[C@@H](O)[C@H](N)C[C@@H]2N)[C@H](N)C[C@@H]1O
[4]
  fold change (FC): >=128
[5]
  survival at 75 mg/kg: 53%
[6]
  Activity: Non-Toxic

## Cl.Cl.Cl.Cl.Cl.Cl.NC[C@H]1O[C@H](O[C@H]2[C@H](OCCCCCCCCCCN3CCN(Cc4cccc5ccccc45)CC3)[C@@H](O)[C@H](N)C[C@@H]2N)[C@H](N)C[C@@H]1O
[7]
  fold change (FC): 64
